According to ChEMBL document CHEMBL5705905, “Pharmacological targeting of kinases MST1 and MST2 augments tissue repair and regeneration” (Sci Transl Med, 2016):
pIC50: −log10 of the molar value. Activity calls are given as the source filed them. The rule behind the calls is not given here.

Tests used:
[1] = target: T1, Serine/threonine-protein kinase 3 (Homo sapiens, UniProt Q13188); experiment: Inhibition of recombinant His-tagged full-length MST2 (unknown origin) expressing in Escherichia coli assessed as MOB1a phosphorylation level incubated for 30 min in the presence of 300 uM ATP by immunoblot analysis
T1 sequence (Q13188 whole entry): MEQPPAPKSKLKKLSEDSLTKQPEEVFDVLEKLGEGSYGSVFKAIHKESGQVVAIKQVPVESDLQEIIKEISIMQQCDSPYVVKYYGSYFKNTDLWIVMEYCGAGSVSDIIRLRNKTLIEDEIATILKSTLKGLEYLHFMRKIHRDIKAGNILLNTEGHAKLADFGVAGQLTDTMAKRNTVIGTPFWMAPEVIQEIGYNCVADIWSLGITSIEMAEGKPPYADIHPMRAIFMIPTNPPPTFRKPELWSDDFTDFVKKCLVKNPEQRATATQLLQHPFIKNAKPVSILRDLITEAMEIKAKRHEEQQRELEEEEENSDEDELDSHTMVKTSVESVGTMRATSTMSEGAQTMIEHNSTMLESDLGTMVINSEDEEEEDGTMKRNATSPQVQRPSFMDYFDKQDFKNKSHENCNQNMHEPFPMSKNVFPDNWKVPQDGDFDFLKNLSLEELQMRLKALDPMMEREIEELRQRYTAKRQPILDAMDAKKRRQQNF

[2] = system: Tyrosine-protein kinase ABL1 (Homo sapiens), P00519 [F317I]; experiment: Inhibition of phosphorylated ABL1 F317I mutant (unknown origin) assessed as remaining activity at 1 uM by Kinome scan method relative to control
[3] = target: Bone morphogenetic protein receptor type-1B (Homo sapiens) (UniProt O00238); experiment: Inhibition of BMPR1B (unknown origin) assessed as remaining activity at 1 uM by Kinome scan method relative to control
How it was run: (§1)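 Active-site-dependent competition-binding (KINOMEscan) panel of 468 kinases, test compound at 1 μM (from a 10 mM DMSO stock). Read-out is ctrl% = (test signal − positive control signal)/(negative control signal − positive control signal) × 100. DMSO is the negative control (100%) and a control compound is the positive control (0%). Lower ctrl% means tighter binding.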

[4] = target: Tyrosine-protein kinase BTK (Homo sapiens) (UniProt Q06187); experiment: Inhibition of BTK (unknown origin) assessed as remaining activity at 1 uM by Kinome scan method relative to control; how it was run: as §1
[5] = target: Calcium/calmodulin-dependent protein kinase kinase 2 (Homo sapiens) (UniProt Q96RR4); experiment: Inhibition of CAMKK2 (unknown origin) assessed as remaining activity at 1 uM by Kinome scan method relative to control
How it was run: (§2)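 Active-site-dependent competition-binding profiling (KINOMEscan) at 1 μM against a 468-kinase panel; compound supplied from a 10 mM DMSO stock. Read-out is ctrl% = (test signal − positive control signal)/(negative control signal − positive control signal) × 100. DMSO is the negative control (100%) and a control compound the positive control (0%). Lower ctrl% means tighter binding.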

[6] = target: Cyclin-dependent kinase 8 (Homo sapiens) (UniProt P49336); experiment: Inhibition of CDK8 (unknown origin) assessed as remaining activity at 1 uM by Kinome scan method relative to control; how it was run: as §2
[7] = target: Dual specificity protein kinase CLK1 (Homo sapiens) (UniProt P49759); experiment: Inhibition of CLK1 (unknown origin) assessed as remaining activity at 1 uM by Kinome scan method relative to control; how it was run: as §2
[8] = target: Epidermal growth factor receptor (Homo sapiens) (UniProt P00533); experiment: Inhibition of EGFR (unknown origin) assessed as remaining activity at 1 uM by Kinome scan method relative to control
[9] = target: Hepatocyte growth factor receptor (Homo sapiens) (UniProt P08581); experiment: Inhibition of MET (unknown origin) assessed as remaining activity at 1 uM by Kinome scan method relative to control
[10] = target: Mitogen-activated protein kinase 12 (Homo sapiens) (UniProt P53778); experiment: Inhibition of P38gamma (unknown origin) assessed as remaining activity at 1 uM by Kinome scan method relative to control
[11] = target: 1-phosphatidylinositol 3-phosphate 5-kinase (Homo sapiens) (UniProt Q9Y2I7); experiment: Inhibition of PIKFYVE (unknown origin) assessed as remaining activity at 1 uM by Kinome scan method relative to control
[12] = target: Protein kinase C delta type (Homo sapiens) (UniProt Q05655); experiment: Inhibition of PRKCD (unknown origin) assessed as remaining activity at 1 uM by Kinome scan method relative to control
[13] = target: Serine/threonine-protein kinase D2 (Homo sapiens) (UniProt Q9BZL6); experiment: Inhibition of PRKD2 (unknown origin) assessed as remaining activity at 1 uM by Kinome scan method relative to control
[14] = target: Ribosomal protein S6 kinase alpha-5 (Homo sapiens) (UniProt O75582); experiment: Inhibition of N-terminal kinase domain RPS6KA5 (unknown origin) assessed as remaining activity at 1 uM by Kinome scan method relative to control
[15] = target: Serine/threonine-protein kinase TAO1 (Homo sapiens) (UniProt Q7L7X3); experiment: Inhibition of TAOK1 (unknown origin) assessed as remaining activity at 1 uM by Kinome scan method relative to control
[16] = target: Serine/threonine-protein kinase WNK3 (Homo sapiens) (UniProt Q9BYP7); experiment: Inhibition of WNK3 (unknown origin) assessed as remaining activity at 1 uM by Kinome scan method relative to control
[17] = target: T2, Serine/threonine-protein kinase 4 (Homo sapiens, UniProt Q13043); experiment: Inhibition of MST1 (unknown origin) in presence of ATP by enzymatic assay
T2 sequence (Q13043 whole entry): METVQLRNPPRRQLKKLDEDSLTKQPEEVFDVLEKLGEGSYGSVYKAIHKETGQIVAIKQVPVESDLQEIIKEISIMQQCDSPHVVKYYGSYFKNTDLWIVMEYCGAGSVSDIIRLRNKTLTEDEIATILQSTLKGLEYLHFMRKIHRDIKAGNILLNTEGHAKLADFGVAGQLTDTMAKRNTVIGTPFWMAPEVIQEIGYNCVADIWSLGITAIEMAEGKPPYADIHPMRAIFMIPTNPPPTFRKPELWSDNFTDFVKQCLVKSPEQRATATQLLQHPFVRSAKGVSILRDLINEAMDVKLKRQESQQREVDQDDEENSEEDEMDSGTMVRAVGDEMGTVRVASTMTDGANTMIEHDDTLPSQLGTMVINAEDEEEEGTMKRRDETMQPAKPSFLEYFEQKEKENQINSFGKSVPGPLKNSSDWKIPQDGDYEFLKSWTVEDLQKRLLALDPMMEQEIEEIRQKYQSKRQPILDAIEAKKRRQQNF

[18] = target: Serine/threonine-protein kinase TAO3 (Homo sapiens, UniProt Q9H2K8); experiment: Inhibition of TAOK3 (unknown origin) in presence of ATP by enzymatic assay
[19] = organism: Homo sapiens; experiment: Inhibition of recombinant His-tagged full-length MST1 Y101F mutant (unknown origin) expressing in Escherichia coli assessed as GST-tagged MOB1 phosphorylation level at 0.01 to 1 uM incubated for 15 min by immunoblot analysis; details: dose 0.01-1 µM
[20] = system: Mus musculus; experiment: Protection against human hepatocyte transplanted FRG mouse assessed as increase in human albumin level at 1 mg/kg, ip administrated once a day and measured within 6 weeks; format: functional, organism-based; details: Liver

Sequence of Serine/threonine-protein kinase WNK3 (Homo sapiens) (Q9BYP7 whole entry): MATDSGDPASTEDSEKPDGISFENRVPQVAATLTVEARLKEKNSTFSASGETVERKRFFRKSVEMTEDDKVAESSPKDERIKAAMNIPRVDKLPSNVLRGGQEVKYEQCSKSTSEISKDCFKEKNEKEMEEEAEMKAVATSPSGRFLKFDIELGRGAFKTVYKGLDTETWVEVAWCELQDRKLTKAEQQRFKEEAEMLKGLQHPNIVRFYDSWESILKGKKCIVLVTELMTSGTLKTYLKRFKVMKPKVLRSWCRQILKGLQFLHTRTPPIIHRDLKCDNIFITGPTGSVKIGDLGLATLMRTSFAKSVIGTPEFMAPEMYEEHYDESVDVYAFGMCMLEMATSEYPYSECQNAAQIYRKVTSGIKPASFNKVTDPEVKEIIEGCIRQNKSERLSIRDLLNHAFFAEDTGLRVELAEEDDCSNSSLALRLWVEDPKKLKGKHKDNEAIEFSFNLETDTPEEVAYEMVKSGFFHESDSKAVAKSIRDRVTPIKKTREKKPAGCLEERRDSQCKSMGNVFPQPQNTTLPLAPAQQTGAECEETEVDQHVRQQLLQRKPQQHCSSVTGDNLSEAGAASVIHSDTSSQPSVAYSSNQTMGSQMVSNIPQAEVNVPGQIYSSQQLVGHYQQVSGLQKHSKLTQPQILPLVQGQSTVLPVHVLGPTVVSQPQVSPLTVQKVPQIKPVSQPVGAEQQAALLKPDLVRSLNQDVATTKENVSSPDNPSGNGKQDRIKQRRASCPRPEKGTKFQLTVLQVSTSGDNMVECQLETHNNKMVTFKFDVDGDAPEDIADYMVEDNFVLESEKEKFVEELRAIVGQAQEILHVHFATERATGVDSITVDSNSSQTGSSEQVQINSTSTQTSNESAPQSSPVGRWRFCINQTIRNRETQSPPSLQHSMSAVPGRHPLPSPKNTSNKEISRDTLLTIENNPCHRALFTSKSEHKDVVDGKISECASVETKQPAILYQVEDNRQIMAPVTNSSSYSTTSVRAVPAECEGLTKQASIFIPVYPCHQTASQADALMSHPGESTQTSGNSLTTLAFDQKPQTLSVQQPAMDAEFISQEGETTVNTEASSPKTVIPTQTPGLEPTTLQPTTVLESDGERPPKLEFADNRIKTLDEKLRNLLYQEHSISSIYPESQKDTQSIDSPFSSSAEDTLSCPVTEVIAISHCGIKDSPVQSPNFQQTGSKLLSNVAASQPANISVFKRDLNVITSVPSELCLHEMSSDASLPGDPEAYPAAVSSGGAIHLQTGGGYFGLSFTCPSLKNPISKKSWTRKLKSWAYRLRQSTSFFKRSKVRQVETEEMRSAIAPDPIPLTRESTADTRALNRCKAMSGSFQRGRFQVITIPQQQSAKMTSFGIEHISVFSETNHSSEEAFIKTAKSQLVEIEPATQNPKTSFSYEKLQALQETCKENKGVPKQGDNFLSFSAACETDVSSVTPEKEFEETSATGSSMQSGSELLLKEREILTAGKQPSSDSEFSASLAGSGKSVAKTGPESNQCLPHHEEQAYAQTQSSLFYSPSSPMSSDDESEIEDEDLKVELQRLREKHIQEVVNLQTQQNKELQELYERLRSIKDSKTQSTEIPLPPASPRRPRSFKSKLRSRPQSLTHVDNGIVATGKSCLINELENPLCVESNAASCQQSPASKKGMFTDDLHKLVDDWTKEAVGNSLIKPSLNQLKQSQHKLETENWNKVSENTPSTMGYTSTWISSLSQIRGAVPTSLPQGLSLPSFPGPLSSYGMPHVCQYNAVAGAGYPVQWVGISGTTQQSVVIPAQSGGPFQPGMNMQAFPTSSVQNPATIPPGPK
Sequence of Serine/threonine-protein kinase TAO3 (Q9H2K8 whole entry): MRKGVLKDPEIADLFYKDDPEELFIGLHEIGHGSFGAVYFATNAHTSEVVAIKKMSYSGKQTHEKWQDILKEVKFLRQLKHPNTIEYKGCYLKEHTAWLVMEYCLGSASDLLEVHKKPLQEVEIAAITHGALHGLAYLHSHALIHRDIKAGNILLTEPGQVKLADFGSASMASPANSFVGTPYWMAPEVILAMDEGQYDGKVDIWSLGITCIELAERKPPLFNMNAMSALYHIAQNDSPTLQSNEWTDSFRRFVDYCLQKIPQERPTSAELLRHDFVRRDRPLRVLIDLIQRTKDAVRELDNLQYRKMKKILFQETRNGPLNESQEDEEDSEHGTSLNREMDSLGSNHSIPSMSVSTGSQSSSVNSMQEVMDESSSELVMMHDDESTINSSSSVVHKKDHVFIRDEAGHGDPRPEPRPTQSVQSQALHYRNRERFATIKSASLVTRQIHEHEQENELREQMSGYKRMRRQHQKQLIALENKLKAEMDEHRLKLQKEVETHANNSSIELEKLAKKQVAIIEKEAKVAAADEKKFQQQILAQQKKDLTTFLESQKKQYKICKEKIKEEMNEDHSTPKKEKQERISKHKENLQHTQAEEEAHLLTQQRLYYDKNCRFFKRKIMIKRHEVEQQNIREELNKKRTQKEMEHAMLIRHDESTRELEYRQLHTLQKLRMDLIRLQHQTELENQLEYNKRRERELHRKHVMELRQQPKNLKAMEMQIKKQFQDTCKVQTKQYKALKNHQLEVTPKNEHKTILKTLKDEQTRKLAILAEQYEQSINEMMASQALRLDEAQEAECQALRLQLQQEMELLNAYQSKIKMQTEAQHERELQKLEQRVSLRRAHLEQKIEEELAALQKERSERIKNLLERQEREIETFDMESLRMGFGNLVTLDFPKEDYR
Sequence of Dual specificity protein kinase CLK1 (Homo sapiens) (P49759 whole entry, looked up): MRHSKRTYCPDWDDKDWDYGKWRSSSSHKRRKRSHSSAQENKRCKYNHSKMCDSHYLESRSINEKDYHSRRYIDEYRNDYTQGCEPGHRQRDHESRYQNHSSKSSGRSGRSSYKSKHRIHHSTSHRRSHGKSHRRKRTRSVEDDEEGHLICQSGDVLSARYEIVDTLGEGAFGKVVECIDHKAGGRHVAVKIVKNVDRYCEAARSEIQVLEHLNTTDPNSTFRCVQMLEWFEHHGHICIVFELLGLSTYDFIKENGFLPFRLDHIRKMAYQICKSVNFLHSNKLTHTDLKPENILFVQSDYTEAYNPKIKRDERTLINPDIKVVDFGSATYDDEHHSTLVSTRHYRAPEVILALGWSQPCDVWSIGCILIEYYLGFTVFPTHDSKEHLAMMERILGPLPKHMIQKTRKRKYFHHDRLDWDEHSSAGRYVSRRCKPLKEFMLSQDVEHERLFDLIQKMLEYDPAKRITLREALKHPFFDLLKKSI
Sequence of Ribosomal protein S6 kinase alpha-5 (Homo sapiens) (O75582 whole entry, looked up, the tested form may be a part): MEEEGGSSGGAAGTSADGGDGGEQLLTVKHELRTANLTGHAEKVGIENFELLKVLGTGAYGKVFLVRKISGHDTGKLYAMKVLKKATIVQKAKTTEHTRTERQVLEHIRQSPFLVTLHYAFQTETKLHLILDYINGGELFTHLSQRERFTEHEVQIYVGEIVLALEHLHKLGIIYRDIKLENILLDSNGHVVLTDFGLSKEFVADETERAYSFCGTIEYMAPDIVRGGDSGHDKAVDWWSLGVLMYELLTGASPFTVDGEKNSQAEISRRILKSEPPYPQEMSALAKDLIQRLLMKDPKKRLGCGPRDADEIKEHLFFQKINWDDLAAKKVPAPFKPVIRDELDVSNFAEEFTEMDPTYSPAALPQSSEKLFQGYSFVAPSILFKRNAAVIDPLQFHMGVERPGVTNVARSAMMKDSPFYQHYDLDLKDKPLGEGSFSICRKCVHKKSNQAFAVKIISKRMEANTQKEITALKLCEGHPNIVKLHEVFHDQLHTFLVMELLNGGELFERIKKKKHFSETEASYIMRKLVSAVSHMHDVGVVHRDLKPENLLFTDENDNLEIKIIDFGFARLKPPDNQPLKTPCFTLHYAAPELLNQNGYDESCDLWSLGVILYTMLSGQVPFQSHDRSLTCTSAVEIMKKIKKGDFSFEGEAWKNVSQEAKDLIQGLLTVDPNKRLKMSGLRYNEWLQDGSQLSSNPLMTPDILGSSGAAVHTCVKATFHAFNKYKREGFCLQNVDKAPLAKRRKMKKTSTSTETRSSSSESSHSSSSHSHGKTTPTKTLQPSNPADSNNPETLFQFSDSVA
Sequence of Bone morphogenetic protein receptor type-1B (Homo sapiens) (O00238 whole entry): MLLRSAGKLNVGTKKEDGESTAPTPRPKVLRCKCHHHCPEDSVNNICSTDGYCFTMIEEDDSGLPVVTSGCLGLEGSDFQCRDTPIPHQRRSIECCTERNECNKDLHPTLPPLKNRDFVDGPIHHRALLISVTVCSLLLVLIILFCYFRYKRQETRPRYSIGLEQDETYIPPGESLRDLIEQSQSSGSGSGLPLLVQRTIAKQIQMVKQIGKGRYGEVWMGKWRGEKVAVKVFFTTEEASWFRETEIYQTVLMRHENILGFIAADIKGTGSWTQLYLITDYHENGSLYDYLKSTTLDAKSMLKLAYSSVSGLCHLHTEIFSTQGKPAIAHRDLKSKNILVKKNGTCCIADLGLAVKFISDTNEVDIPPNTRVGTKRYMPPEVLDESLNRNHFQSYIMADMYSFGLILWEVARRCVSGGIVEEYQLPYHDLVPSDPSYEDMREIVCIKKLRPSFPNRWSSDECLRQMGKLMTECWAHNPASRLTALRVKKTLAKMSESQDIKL
Sequence of Calcium/calmodulin-dependent protein kinase kinase 2 (Homo sapiens) (Q96RR4 2-588 limits assumed): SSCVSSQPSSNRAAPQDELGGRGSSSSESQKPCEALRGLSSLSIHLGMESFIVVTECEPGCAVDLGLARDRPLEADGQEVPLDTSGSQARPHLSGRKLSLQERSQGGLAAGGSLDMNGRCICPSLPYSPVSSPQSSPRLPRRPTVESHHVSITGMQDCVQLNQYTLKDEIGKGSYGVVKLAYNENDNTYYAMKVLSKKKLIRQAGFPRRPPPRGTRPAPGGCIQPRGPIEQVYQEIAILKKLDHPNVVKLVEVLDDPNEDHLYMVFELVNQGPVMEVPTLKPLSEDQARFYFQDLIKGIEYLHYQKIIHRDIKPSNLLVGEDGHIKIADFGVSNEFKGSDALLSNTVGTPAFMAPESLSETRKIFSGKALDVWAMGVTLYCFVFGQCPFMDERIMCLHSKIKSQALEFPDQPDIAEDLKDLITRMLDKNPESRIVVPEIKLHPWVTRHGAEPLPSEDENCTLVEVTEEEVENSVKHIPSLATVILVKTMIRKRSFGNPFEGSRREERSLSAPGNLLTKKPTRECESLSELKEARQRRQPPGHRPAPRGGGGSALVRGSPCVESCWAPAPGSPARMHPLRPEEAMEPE

SMILES: CN1C(=O)c2sccc2N(C)c2nc(Nc3ccc(S(N)(=O)=O)cc3)ncc21
- pIC50 [1]: 5.82
- Activity [2]: 39%
- Activity [3]: 26%
- Activity [4]: 48%
- Activity [5]: 84%
- Activity [6]: 94%
- Activity [7]: 72%
- Activity [8]: 100%
- Activity [9]: 100%
- Activity [10]: 48%
- Activity [11]: 64%
- Activity [12]: 94%
- Activity [13]: 87%
- Activity [14]: 97%
- Activity [15]: 2.6%
- Activity [16]: 71%
- pIC50 [17]: 8.01
- pIC50 [18]: 6.60
- inhibition [19]: Active
- Activity [20]: Active
